48 sequences from the EternaBench riboswitch data can be followed below.

This data set concerns MS2 coat protein. Put plainly: apparent Kd, MS2 coat protein; higher = weaker binding; RNA-MaP array; FMN 200 µM where present. The gist of the method:
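Designs were transcribed by stalled E. coli RNA polymerase on Illumina sequencing-chip clusters. They were titrated with SNAP-549-labelled MS2 coat protein from 0.7 or 1.5 nM, doubling to 3 µM, in 100 mM Tris-HCl pH 7.5, 80 mM KCl, 4 mM MgCl2, BSA, DTT, yeast tRNA and Tween-20, without and then with constant ligand. The apparent Kd is the median of filtered per-cluster fits after normalisation of green signal to red-channel RNA signal and control-cluster median Fmax.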

The mark [1] stands for this setting: designed as: ON switch for flavin mononucleotide, no ligand.
[2] abbreviates: ligand present: flavin mononucleotide, designed as: ON switch for flavin mononucleotide.
Where [3] appears, read: designed as: OFF switch for flavin mononucleotide, no ligand.
Setting [4] is: ligand present: flavin mononucleotide, designed as: OFF switch for flavin mononucleotide.

As for “AUUUAUGGCCAGAAGGACAUGAGGAUCACCCAUGUAGGAUAUGGACGAUUUUACUCGGCGGUUUGUUAAGGAAGCACCGGCGGU”, the apparent Kd – broadly, the concentration giving half-maximal binding under the conditions of the assay – was 7.76 nM under setting [1] and 6.08 nM under setting [2].
For “GUCAGCUCGUGAGGAUAUACAACACUGCUUCGGCAGUGUAUGAAGAUCACAUGAGGAUCACCCAUGUAGAAGGCACGAGCUGAU”, the “apparent Kd” value came to 9.93 nM under setting [3] and 176 nM under setting [4].
As for “CCGAAACCUCAGAAGGACCACAUGAGGAUCACCCAUGUCAAGCAAAACGGUAGGAUAUGAGGGAAAUGUCGAUAUACCCGACAG”, the “apparent Kd” value under setting [1] is 7.9 nM and the “apparent Kd” value under setting [2] is 4.72 nM.
As for “GUAAAGUGAGGAUAUGGUAAAGUAAUUAUUUAGUAAGUAAUCCAGAAGGCACAUGAGGAUCACCCAUGUAAAUG”, the “apparent Kd” value stood at 31.3 nM under setting [3] and 36.8 nM under setting [4].
In the case of “CAUAUCGUAAGAGGAUAUAUGAGUCCUACAUGAGGAUCACCCAUGUAGGUGAUCUAACGAGAUUAGUAGAAGGCUUACGAUAUG”, the “apparent Kd” value by setting is: under setting [1], 16.2 nM; under setting [2], 7.62 nM.
The corresponding values for “UUGGACGUCGUAGGAUAUGGAGGAUAUUCCUACAUGAGGAUCACCCAUGUUGACAUGGAAGAAGGACAGAAGGACGAUGUCCAU” are 10.1 nM and 4.14 nM.
Take “UUAUAUAGUGUGAGGAUAUGCUGGUCCUUGGAUCAGCAGAAGGCACAUGAGGAUCACCCAUGUAAUAUAUUAUU”: the “apparent Kd” value by setting is: under setting [3], 67.1 nM; under setting [4], 156 nM.
The matching figures for “GCAAGAACGGGUCAGUCCCAGAUGAGAAGGGUAGGUGGCGAUGAGUACAUGAGGAUCACCCAUGUACAGGAUAUCAUCAUUGUA”: 7.63 nM and 8.66 nM.
The matching figures for “AGUCGGAGCAGAGGAUAUAUACAUGAGGAUCACCCAUGUGACUGACUACGCUGGAAACAGCAUGUAUAGAAGGCUGCUCCGACA”: 448 nM and 882 nM.
The corresponding values for “CAUGUCUGAGGAUAUCGUUAUUUGUACAUGAGGAUCACCCAUGUCCUAUUUAUUAUAUUUCGAGAAGGCAGUGUAU” are 16.9 nM and 18.2 nM.
As for “GCCGGAGCAGGAUAUUCAAUAUCACACAUGAGGAUCACCCAUGUCCAGCGAAAGCUGGAGGGAGAAGGGCUCUGGC”, the “apparent Kd” value reads like this: under setting [3], 70.8 nM; under setting [4], 20.3 nM.
The corresponding values for “CAAAGUUGGUAAGGAUAUCCCACAUUAUUCUGACCCGUGCAAGCUACAUGAGGAUCACCCAUGUGGGAGAAGGUGCGGUAAAGA” are 6.16 nM and 6.11 nM.
On to “GCGGAACAUGAGGAUCACCCAUGUGGAGGGUGUAAAGGAUAUUAUAGAGAGAAGGUAGGGUAAGAAGGUUGCUGGG”, for which the “apparent Kd” value was found to be 843 nM under setting [1] and 763 nM under setting [2].
For “UCCUGGCGAGGAUAUACAAAGUUUUUUACGUUUUGUUACGAACAUGAGGAUCACCCAUGUAGAAGGUGCUGCUG”, the “apparent Kd” value was determined as 62.2 nM under setting [3] and 58.1 nM under setting [4].
The corresponding values for “CCCGCGAUGUCAGGAUAUAGUCGGAGGUGCAGACUAGAAGGGACAUGAGGAUCACCCAUGUGCGUAAACAUUUGAAACCCAGGU” are 16.5 nM and 33.1 nM.
The corresponding values for “CAUGUGUAAGGAUAUGACAAUGGUAUCUUCGGAUACCAUUGUCAGAAGGUACAUGAGGAUCACCCAUGUAGAUC” are 55 nM and 240 nM.
The matching figures for “UUUUUGUCAGGAUAUCAAAAGUACUACUUCGGUAGUACUUUUGAGAAGGGACAUGAGGAUCACCCAUGUAGUUU”: 61.4 nM and 285 nM.
For “GGACGGAAAGUGAGGAUAUGCUCUACCUCGGUAGAGCAGAAGGCACAUGAGGAUCACCCAUGUGAUUACUGUUC”, the “apparent Kd” value reads like this: under setting [3], 25.5 nM; under setting [4], 184 nM.
The corresponding values for “CGUAUGUCAGGAUAUGUGUAUGCCGGUCAGGGCGAGCGGCAGCAGAAGGGACAUGAGGAUCACCCAUGUUCGGG” are 59.6 nM and 116 nM.
The corresponding values for “ACAUGAGGAUCACCCAUGUUUUUUGGGUACUUUUGUUUCUGCAAGGAUAUGCAUUAUUUAUAUACGCAGAAGGUGCAUUACUUC” are 573 nM and 708 nM.
“AGGUCGAGUGUGAGGAUAUUGACCGGACGACCCAUCGAGAAGGCACAUGAGGAUCACCCAUGUGAUUCAGCUCA”: the “apparent Kd” value reads like this: under setting [3], 15 nM; under setting [4], 17.1 nM.
Consider “CGGCAAGUCGUAGGAUAUGGUGAUGUACAUGAGGAUCACCCAUGUCCGUCUUCUCUCACAAGAUGCCAGAAGGGCGACUUCCGG”, for which the “apparent Kd” value was determined as 829 nM under setting [1] and 340 nM under setting [2].
In the case of “GCACUGGAUGUAGGAUAUCAGGACGAUAAGUCCUGAGAAGGACAUGAGGAUCACCCAUGUAAAACCUCCCAGUGCUAUAAUAUA”, the “apparent Kd” value reads like this: under setting [3], 17.1 nM; under setting [4], 19.7 nM.
The corresponding values for “GUAGAGUCAGGAUAUACAAGAUCGAAAGAUCGAAGAUCCAUACAUGAGGAUCACCCAUGUAGAAGGGACUCUAC” are 17.1 nM and 35.8 nM.
For “UGGAUGGUAUGAGGAUAUGCGCGCGAAACGUGCGCAGAAGGCAUGUCAAUAGACAUGAGGAUCACCCAUGUAUUAUCCAUCCAA”, the “apparent Kd” value was 140 nM under setting [1] and 12.5 nM under setting [2].
As for “ACAGUAAACGAAGGAUAUGGUUACAUGAGGAUCACCCAUGUAAUGGUUGUGAUAUUGAUUAAGUUCCAGAAGGUCGUAUACUUA”, the “apparent Kd” value under setting [3] turned out to be 190 nM and the “apparent Kd” value under setting [4] is 272 nM.
The corresponding values for “UGUAAUGUUAUUACAGAGGUUUAGAAGGAUAUACAUCGACAUGACCGUACAUGAGGAUCACCCAUGUAGAAGGUCUAACUUCGU” are 5.43 nM and 5.31 nM.
Regarding “GGGUACAUCGGAGGAUAUCAUGUAAACACAUGAGGAUCACCCAUGUCGAUGGAGACAUCGGAGAUUGAGAAGGCCGAUGUACCG”, the “apparent Kd” value runs as follows: under setting [1], 111 nM; under setting [2], 7.62 nM.
Consider “GCCAGUUAUGUAGGAUAUGCGAGGCGAGCCUGAGCAGAAGGACAUGAGGAUCACCCAUGUAUUGCGGUUUAUGUUCAGAUCGCU”, for which the “apparent Kd” value came to 15.9 nM under setting [3] and 18.2 nM under setting [4].
Consider “UAUUGUUCCUGAGGAUAUCAGUUGUUUGCAUUAUGAGAAGGCAGUACAUGAGGAUCACCCAUGUUGGGAUUUGAUAGAAUGAUA”, for which the “apparent Kd” value runs as follows: under setting [1], 185 nM; under setting [2], 195 nM.
For “UAUUUAAUCAUAGGAUAUAGUGUGUAAUUUGGACUAGAAGGAUGUAACAUGAGGAUCACCCAUGUGGUAAAUGGGAUACAUUCC”, the “apparent Kd” value runs as follows: under setting [1], 125 nM; under setting [2], 132 nM.
On to “GCGAUUAAGUAGAAGGUACAAUAUAUAUCAUUGUAAGGAUAUACUUACAUGAGGAUCACCCAUGUUAAAGGAUAUAAUAAUCGC”, for which the “apparent Kd” value amounted to 9.08 nM under setting [1] and 8.98 nM under setting [2].
Turning to “UCCCUUAGUGUAAGGAUAUCGUUCCAUUGACGGAGCGAGAAGGUACAUGAGGAUCACCCAUGUGUCAAUGCCGG”, the “apparent Kd” value reads like this: under setting [3], 20 nM; under setting [4], 54.4 nM.
On to “AUGAGUAAAGCAGGAUAUCUAUUGUCUCAGUAACAUGAGGAUCACCCAUGUAGAGAAGGGCUUAGUCAUUCACUUCGGAGUUGU”, for which the “apparent Kd” value under setting [3] was determined as 14.8 nM and the “apparent Kd” value under setting [4] was determined as 38 nM.
On to “AUUAAUUAAUUAAUACAUGAGGAUCACCCAUGUAAUAAGAUCUAGGAUAUCAGCUCGAAUAGAGCUGAGAAGGAGAUCACAUGU”, for which the “apparent Kd” value was 43.4 nM under setting [1] and 35.3 nM under setting [2].
The matching figures for “CAGGCGGAGUCAGGAUAUGCACGGUGGACCCAUAACAUGAGGAUCACCCAUGUUACUACGCCUCAGCAGAAGGGACAACCUCCU”: 28.7 nM and 6.21 nM.
Consider “GUGAGUAGUCAGGAUAUGCUGUACAAAAGUACAGCAGAAGGGAUUACAUGAGGAUCACCCAUGUUAUCUUCAUG”, for which the “apparent Kd” value under setting [3] came out at 185 nM and the “apparent Kd” value under setting [4] turned out to be 510 nM.
Consider “GGUGGCUUCACAGGAUAUCCCGAGCCAAACAUGAGGAUCACCCAUGUGCUGGUAUUAAAAUUUGCGGAGAAGGGUGGUUCACGU”, for which the “apparent Kd” value is, setting by setting: under setting [1], 154 nM; under setting [2], 74.1 nM.
Consider “GCACGGUUGGUAGGAUAUCAUUGCGAUUAGCUAUGAGAAGGACCACAUGAGGAUCACCCAUGUCCUCUAAUUAGCCUGCCGUGC”, for which the “apparent Kd” value runs as follows: under setting [3], 152 nM; under setting [4], 355 nM.
For the sequence “CUUUAUCACUAUACAUGAGGAUCACCCAUGUUAUCAUCAUGAGAGGAUAUCGUAUUUGGAUUUUUCGAGAAGGCUCUAUUGUAU”, the “apparent Kd” value under setting [1] stood at 152 nM and the “apparent Kd” value under setting [2] was determined as 53.9 nM.
In the case of “GGAGCACGCACAGGAUAUCCGGCGGCGCUCGUCGGAGAAGGGUGACAUGAGGAUCACCCAUGUACGUGCAACCCAGUUUGAGAG”, the “apparent Kd” value under setting [1] came to 122 nM and the “apparent Kd” value under setting [2] came to 44.8 nM.
In the case of “UAUAUAUAGUAAGGAUAUGUAAUUAUUUGAUAAACAGAAGGUACUGACAUGAGGAUCACCCAUGUUUUAGUGUGGGCAUGUAGA”, the “apparent Kd” value was determined as 88.2 nM under setting [3] and 138 nM under setting [4].
The matching figures for “UUAUGUUUUGUAGGAUAUCAUUAGAUUUGUAAUUUAAUUGUAAUUUAGAUAUGAGAAGGACAUUUACAUGAGGAUCACCCAUGU”: 16.1 nM and 11.5 nM.
Turning to “CCCAAACUUGGGCUUGGUGGUGCAUAGGAUAUGCUUGAACAUGAGGAUCACCCAUGUGCAACUGUGCAGAAGGGUGCAGGGCCU”, the “apparent Kd” value turned out to be 12.7 nM under setting [1] and 8.31 nM under setting [2].
As to “CUUGUGUAAGGAUAUCGAGUAGAACGCUCGAGUUCUGAGCUCGAGAAGGUACAUGAGGAUCACCCAUGUUAAAA”, the “apparent Kd” value under setting [3] amounted to 40.1 nM and the “apparent Kd” value under setting [4] was determined as 66.2 nM.
For the sequence “UGGUACUAGGGAGGAUAUGGGAAGAUACAUGAGGAUCACCCAUGUUUAAGAAUGCCGAGAGGCAACAAGAAGGCCCUAGUACCU”, the “apparent Kd” value was determined as 532 nM under setting [1] and 98.9 nM under setting [2].
The corresponding values for “GAAAAACAUGAGGAUCACCCAUGUAGAAAUAUGGGAGGAUAUACAAAGUCGAAAGACAAAGUAGAAGGCCUAAAAG” are 146 nM and 26.9 nM.
Take “CAGUAGAUCCGAGGAUAUACAAUCCGGAAACGGUACAUGAGGAUCACCCAUGUAGAAGGCGGAUCUACAGGUACUAAAGUACCC”: the “apparent Kd” value under setting [3] came out at 5.99 nM and the “apparent Kd” value under setting [4] worked out at 7.8 nM.
